The results in this text go back to ChEMBL document CHEMBL1130215, “7-alkylidenecephalosporin esters as inhibitors of human leukocyte elastase” (J Med Chem, 1997).

For this experiment, the target named is T1, Neutrophil elastase (Homo sapiens, UniProt P08246).
T1 sequence (P08246 whole entry): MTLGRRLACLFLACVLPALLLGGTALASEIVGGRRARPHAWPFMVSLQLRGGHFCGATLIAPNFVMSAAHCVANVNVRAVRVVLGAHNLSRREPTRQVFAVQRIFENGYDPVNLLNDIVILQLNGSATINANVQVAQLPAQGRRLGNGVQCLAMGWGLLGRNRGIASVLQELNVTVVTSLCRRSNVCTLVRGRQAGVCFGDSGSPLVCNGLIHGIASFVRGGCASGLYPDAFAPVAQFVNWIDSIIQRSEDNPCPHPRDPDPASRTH
Description: Inhibition of human leukocyte elastase. The essentials: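 Enzyme preincubated 4 min with inhibitor (DMSO stock, 1 mg/mL, diluted in DMSO when needed) in 0.1 M Tris-NaCl buffer pH 7.5 with NaN3. Aliquot then added to N-(methoxysuccinyl)-Ala-Ala-Pro-Val 4-nitroanilide substrate in buffer. Residual hydrolysis rate read at 410 nm for 2 min at 1 s intervals; IC50 taken from varied inhibitor volumes.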
In the case of `CC(=O)OCC1=C(C(=O)OC(c2ccccc2)c2ccccc2)N2C(=O)/C(=C/c3ccccn3)C2SC1` (stereo not drawn), the IC50 is more than 10 µM.
Next, `CC(=O)OCC1=C(C(=O)OC(c2ccccc2)c2ccccc2)N2C(=O)/C(=C\Br)C2SC1` (stereo not drawn): 0.39 µM; `CC(=O)OCC1=C(C(=O)OC(c2ccccc2)c2ccccc2)N2C(=O)/C(=C/c3ccccc3)C2S(=O)(=O)C1` (stereo not drawn): 8.9 µM; `CC(=O)OCC1=C(C(=O)OC(c2ccccc2)c2ccccc2)N2C(=O)C(=C=CC(C)(C)C)C2SC1` (stereo not drawn): more than 10 µM.
Next, `CC(=O)OCC1=C(C(=O)OC(c2ccccc2)c2ccccc2)N2C(=O)/C(=C/C=O)C2SC1` (stereo not drawn): 13.9 µM; `CO[C@H]1C(=O)N2C(C(=O)OC(c3ccccc3)c3ccccc3)=C(COC(C)=O)CSC12` (stereo partly drawn): 5.35 µM.
On to `CON(C)C(=O)/C=C1/C(=O)N2C(C(=O)OC(c3ccccc3)c3ccccc3)=C(COC(C)=O)CS(=O)(=O)C12` (stereo not drawn), for which the IC50 was more than 10 µM.
With `CC(=O)OCC1=C(C(=O)OC(c2ccccc2)c2ccccc2)N2C(=O)C(=C(Br)Br)C2SC1` (stereo not drawn), the half-maximal inhibitory concentration (IC50) was 0.26 µM.
Next, `CC(=O)OCC1=C(C(=O)OC(c2ccccc2)c2ccccc2)N2C(=O)/C(=C/CO)C2SC1` (stereo not drawn): more than 10 µM; `CC(=O)OCC1=C(C(=O)OC(c2ccccc2)c2ccccc2)N2C(=O)C(=O)C2SC1` (stereo not drawn): more than 10 µM; `CC(=O)OCC1=C(C(=O)OC(c2ccccc2)c2ccccc2)N2C(=O)/C(=C\c3ccccc3)C2S(=O)(=O)C1` (stereo not drawn): 6 µM.
The result for `CC(=O)OCC1=C(C(=O)OC(c2ccccc2)c2ccccc2)N2C(=O)C(=C=CC(C)(C)C)C2S(=O)(=O)C1` (stereo not drawn) reads 10.5 µM; that for `CC(=O)OCC1=C(C(=O)OC(c2ccccc2)c2ccccc2)N2C(=O)/C(=C\Br)C2S(=O)(=O)C1` (stereo not drawn), 3.36 µM.
As for `CC(=O)OCC1=C(C(=O)OC(c2ccccc2)c2ccccc2)N2C(=O)C(=C=CBr)C2SC1` (stereo not drawn), 5.4 µM corresponded to half-maximal inhibition (IC50). This IC50 lies about 1.6-fold higher than the previous one.
`CC(=O)OCC1=C(C(=O)OC(c2ccccc2)c2ccccc2)N2C(=O)/C(=C/C#N)C2S(=O)(=O)C1` (stereo not drawn) had a 50% inhibitory concentration (IC50) of 0.49 µM. This IC50 is about 11-fold lower than that of the molecule before.
The result for `CC(=O)OCC1=C(C(=O)OC(c2ccccc2)c2ccccc2)N2C(=O)C(=C(Cl)Cl)C2S(=O)(=O)C1` (stereo not drawn) reads 2.56 µM.
Next, `CC(=O)OCC1=C(C(=O)OC(c2ccccc2)c2ccccc2)N2C(=O)C(=C(Cl)Cl)C2SC1` (stereo not drawn): 6.41 µM.
The result for `COC(=O)/C=C1/C(=O)N2C(C(=O)OC(c3ccccc3)c3ccccc3)=C(COC(C)=O)CSC12` (stereo not drawn) reads 2.6 µM; that for `CC(=O)OCC1=C(C(=O)OC(c2ccccc2)c2ccccc2)N2C(=O)CC2SC1` (stereo not drawn), more than 10 µM.
The molecule `CC(=O)/C=C1/C(=O)N2C(C(=O)OC(c3ccccc3)c3ccccc3)=C(COC(C)=O)CS(=O)(=O)C12` (stereo not drawn) displayed an IC50 of more than 10 µM.
Molecule `CC(=O)OCC1=C(C(=O)OC(c2ccccc2)c2ccccc2)N2C(=O)[C@@H](N)C2SC1` (stereo partly drawn) came in with an IC50 of more than 10 µM.
`[2H]C(=C=C1C(=O)N2C(C(=O)OC(c3ccccc3)c3ccccc3)=C(COC(C)=O)CS(=O)(=O)C12)C(C)(C)C` (stereo not drawn) registered an IC50 of 13.5 µM.
`COC(=O)/C(Br)=C1/C(=O)N2C(C(=O)OC(c3ccccc3)c3ccccc3)=C(COC(C)=O)CSC12` (stereo not drawn): the IC50 was 0.21 µM. This IC50 lies about 64-fold lower than the previous one.
As for `C=C=C1C(=O)N2C(C(=O)OC(c3ccccc3)c3ccccc3)=C(COC(C)=O)CSC12` (stereo not drawn), the IC50 was 9 µM.
The result for `CC(=O)OCC1=C(C(=O)OC(c2ccccc2)c2ccccc2)N2C(=O)/C(=C/c3ccccc3)C2SC1` (stereo not drawn) reads more than 10 µM; that for `CO[C@H]1C(=O)N2C(C(=O)OC(c3ccccc3)c3ccccc3)=C(COC(C)=O)CS(=O)(=O)C12` (stereo partly drawn), 0.28 µM.
As for `COC(=O)/C=C1/C(=O)N2C(C(=O)OC(c3ccccc3)c3ccccc3)=C(COC(C)=O)CS(=O)(=O)C12` (stereo not drawn), the IC50 worked out at 8.9 µM.
Molecule `CC(=O)OCC1=C(C(=O)OC(c2ccccc2)c2ccccc2)N2C(=O)/C(=C\c3ccccc3)C2SC1` (stereo not drawn) yielded an IC50 of more than 10 µM.
The result for `CC(=O)/C=C1/C(=O)N2C(C(=O)OC(c3ccccc3)c3ccccc3)=C(COC(C)=O)CSC12` (stereo not drawn) reads 4.27 µM.
`CC(=O)OCC1=C(C(=O)OC(c2ccccc2)c2ccccc2)N2C(=O)[C@H](I)C2SC1` (stereo partly drawn): it took 1.18 µM to reach half-maximal inhibition (IC50).
With `CC(=O)OCC1=C(C(=O)OC(c2ccccc2)c2ccccc2)N2C(=O)/C(=C/C#N)C2SC1` (stereo not drawn), the IC50 was more than 10 µM.
Molecule `CC(=O)OCC1=C(C(=O)OC(c2ccccc2)c2ccccc2)N2C(=O)C(Br)(Br)C2SC1` (stereo not drawn) registered an IC50 of 1.39 µM. This counts as single-digit micromolar.
Next, `CC(=O)OCC1=C(C(=O)OC(c2ccccc2)c2ccccc2)N2C(=O)/C(=C/C(=O)OC(C)(C)C)C2S(=O)(=O)C1` (stereo not drawn): 7.1 µM; `CC(=O)OCC1=C(C(=O)OC(c2ccccc2)c2ccccc2)N2C(=O)[C@H](Cl)C2SC1` (stereo partly drawn): 6 µM.
The result for `CC(=O)OCC1=C(C(=O)OC(c2ccccc2)c2ccccc2)N2C(=O)/C(=C/C(=O)OC(C)(C)C)C2SC1` (stereo not drawn) reads more than 10 µM.
Next, `CC(=O)OCC1=C(C(=O)OC(c2ccccc2)c2ccccc2)N2C(=O)/C(=C/c3ccccn3)C2S(=O)(=O)C1` (stereo not drawn): more than 10 µM; `CC(=O)OCC1=C(C(=O)OC(c2ccccc2)c2ccccc2)N2C(=O)C(=C(Br)Br)C2S(=O)(=O)C1` (stereo not drawn): 2.07 µM.
In turn, `C=C=C1C(=O)N2C(C(=O)OC(c3ccccc3)c3ccccc3)=C(COC(C)=O)CS(=O)(=O)C12` (stereo not drawn) returned a half-maximal inhibitory concentration (IC50) of 6.1 µM.
